ChEMBL document CHEMBL5303300, “EUbOPEN Chemogenomics Library - Multiplex” (2023)
Values joined by “and” are separate entries in the source; they are usually repeats but may differ in a detail not shown here. Equal entries are not always repeated.

Test system: Fibroblast
Experiment: Multiplex assay against human fibroblast
Assay type: toxicity, cell-based
Conditions: number of replicates 2
Summary of the method: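 Four dyes were applied at seeding to live cells: Hoechst33342, BioTracker Green Microtubule Cytoskeleton Dye, MitoTracker Red and Annexin V Alexa Fluor 680. Imaging after compound addition used a CQ1 microscope at 37°C and 5% CO2. CellPathfinder machine-learning gating then sorted cells into Hoechst high-intensity objects or normal cells, normal cells into healthy, pyknosed or fragmented nuclei, and pyknosed cells into mitotic or apoptotic, with tubulin, mitochondrial-mass and membrane-permeability phenotypes given as per cents of healthy-nucleus cells.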

[1] = 12 h, 1 µM, compound concentration 1 uM
[2] = 12 h, 10 µM, compound concentration 10 uM
[3] = 24 h, 1 µM, compound concentration 1 uM
[4] = 24 h, 10 µM, compound concentration 10 uM
[5] = 48 h, 1 µM, compound concentration 1 uM
[6] = 48 h, 10 µM, compound concentration 10 uM

Cc1c(C(=O)Nc2ccc(N3C[C@@H](C)O[C@@H](C)C3)nc2)cccc1-c1ccc(OC(F)(F)F)cc1 [SONIDEGIB] was tested, and the “Population Apoptotic (%)” value [1] was 46% and 32%, the “Population Fragmented Nuclei (%)” value [1] was 13% and 9% and the “Population Healthy Nuclei (%)” value [1] was 64% and 70%. The “Population Hoechst High Intensity Objects (%)” value [1] was 0%, the “Population Membrane Permeable-Phenotype (%)” value [1] was 5% and the “Population Mitochondria Different-Phenotype (%)” value [1] was 0% and 1%. The “Population Mitotic Cells (%)” value [1] was 53% and 67%, the “Population Normal (%)” value [1] was 100% and the “Population Pyknosed Nuclei (%)” value [1] was 22% and 20%. For the same compound, the “Population Tubulin-Different-Phenotype (%)” value [1] was 16% and 10%, the “Total Cell Count” value [1] was 193 and 230 and the “Population Apoptotic (%)” value [2] was 55% and 38%. The “Population Fragmented Nuclei (%)” value [2] was 8% and 9%, the “Population Healthy Nuclei (%)” value [2] was 83% and 80% and the “Population Hoechst High Intensity Objects (%)” value [2] was 0%. For the same compound, the “Population Membrane Permeable-Phenotype (%)” value [2] was 1% and 0%, the “Population Mitochondria Different-Phenotype (%)” value [2] was 1% and 0% and the “Population Mitotic Cells (%)” value [2] was 44% and 61%. For the same compound, the “Population Normal (%)” value [2] was 100%, the “Population Pyknosed Nuclei (%)” value [2] was 7% and 10% and the “Population Tubulin-Different-Phenotype (%)” value [2] was 1% and 7%. For the same compound, the “Total Cell Count” value [2] was 117 and 128, the “Population Apoptotic (%)” value [3] was 53% and 52% and the “Population Fragmented Nuclei (%)” value [3] was 15% and 12%. The “Population Healthy Nuclei (%)” value [3] was 60% and 69%, the “Population Hoechst High Intensity Objects (%)” value [3] was 0% and the “Population Membrane Permeable-Phenotype (%)” value [3] was 3%. The “Population Mitochondria Different-Phenotype (%)” value [3] was 1% and 0%, the “Population Mitotic Cells (%)” value [3] was 46% and 47% and the “Population Normal (%)” value [3] was 100%. For the same compound, the “Population Pyknosed Nuclei (%)” value [3] was 24% and 17%, the “Population Tubulin-Different-Phenotype (%)” value [3] was 10% and 7% and the “Total Cell Count” value [3] was 179 and 224. For the same compound, the “Population Apoptotic (%)” value [4] was 53% and 57%, the “Population Fragmented Nuclei (%)” value [4] was 15% and 16% and the “Population Healthy Nuclei (%)” value [4] was 73% and 70%. For the same compound, the “Population Hoechst High Intensity Objects (%)” value [4] was 0%, the “Population Membrane Permeable-Phenotype (%)” value [4] was 4% and 5% and the “Population Mitochondria Different-Phenotype (%)” value [4] was 0% and 2%. The “Population Mitotic Cells (%)” value [4] was 46% and 42%, the “Population Normal (%)” value [4] was 100% and the “Population Pyknosed Nuclei (%)” value [4] was 10% and 13%. For the same compound, the “Population Tubulin-Different-Phenotype (%)” value [4] was 4% and 8%, the “Total Cell Count” value [4] was 123 and 141 and the “Population Apoptotic (%)” value [5] was 63% and 45%. The “Population Fragmented Nuclei (%)” value [5] was 16% and 12%, the “Population Healthy Nuclei (%)” value [5] was 65% and 72% and the “Population Hoechst High Intensity Objects (%)” value [5] was 0%. For the same compound, the “Population Membrane Permeable-Phenotype (%)” value [5] was 1% and 5%, the “Population Mitochondria Different-Phenotype (%)” value [5] was 0% and the “Population Mitotic Cells (%)” value [5] was 36% and 54%. For the same compound, the “Population Normal (%)” value [5] was 100%, the “Population Pyknosed Nuclei (%)” value [5] was 18% and 15% and the “Population Tubulin-Different-Phenotype (%)” value [5] was 9% and 3%. The “Total Cell Count” value [5] was 162 and 218, the “Population Apoptotic (%)” value [6] was 57% and 66% and the “Population Fragmented Nuclei (%)” value [6] was 13% and 18%. For the same compound, the “Population Healthy Nuclei (%)” value [6] was 75% and 59%, the “Population Hoechst High Intensity Objects (%)” value [6] was 0% and the “Population Membrane Permeable-Phenotype (%)” value [6] was 4% and 6%. For the same compound, the “Population Mitochondria Different-Phenotype (%)” value [6] was 0% and 1%, the “Population Mitotic Cells (%)” value [6] was 42% and 33% and the “Population Normal (%)” value [6] was 100%. For the same compound, the “Population Pyknosed Nuclei (%)” value [6] was 10% and 21%, the “Population Tubulin-Different-Phenotype (%)” value [6] was 3% and 6% and the “Total Cell Count” value [6] was 128 and 138.

For Cc1ccc2c(c1CCC(=O)O)CC[C@@H](NS(=O)(=O)c1ccc(Cl)cc1)C2 [TERUTROBAN], the “Population Apoptotic (%)” value [1] was 25% and 43%, the “Population Fragmented Nuclei (%)” value [1] was 8% and the “Population Healthy Nuclei (%)” value [1] was 71% and 75%. The “Population Hoechst High Intensity Objects (%)” value [1] was 0%, the “Population Membrane Permeable-Phenotype (%)” value [1] was 5% and 3% and the “Population Mitochondria Different-Phenotype (%)” value [1] was 1%. The “Population Mitotic Cells (%)” value [1] was 74% and 56%, the “Population Normal (%)” value [1] was 100% and the “Population Pyknosed Nuclei (%)” value [1] was 19% and 15%. For the same compound, the “Population Tubulin-Different-Phenotype (%)” value [1] was 10% and 7%, the “Total Cell Count” value [1] was 221 and 236 and the “Population Apoptotic (%)” value [2] was 40% and 55%. For the same compound, the “Population Fragmented Nuclei (%)” value [2] was 8% and 15%, the “Population Healthy Nuclei (%)” value [2] was 69% and 67% and the “Population Hoechst High Intensity Objects (%)” value [2] was 0%. For the same compound, the “Population Membrane Permeable-Phenotype (%)” value [2] was 11% and 7%, the “Population Mitochondria Different-Phenotype (%)” value [2] was 1% and 0% and the “Population Mitotic Cells (%)” value [2] was 59% and 44%. The “Population Normal (%)” value [2] was 100%, the “Population Pyknosed Nuclei (%)” value [2] was 21% and 16% and the “Population Tubulin-Different-Phenotype (%)” value [2] was 26% and 19%. For the same compound, the “Total Cell Count” value [2] was 203 and 208, the “Population Apoptotic (%)” value [3] was 50% and 40% and the “Population Fragmented Nuclei (%)” value [3] was 10% and 14%. For the same compound, the “Population Healthy Nuclei (%)” value [3] was 74% and 75%, the “Population Hoechst High Intensity Objects (%)” value [3] was 0% and the “Population Membrane Permeable-Phenotype (%)” value [3] was 1%. For the same compound, the “Population Mitochondria Different-Phenotype (%)” value [3] was 1% and 0%, the “Population Mitotic Cells (%)” value [3] was 50% and 59% and the “Population Normal (%)” value [3] was 100%. For the same compound, the “Population Pyknosed Nuclei (%)” value [3] was 14% and 10%, the “Population Tubulin-Different-Phenotype (%)” value [3] was 9% and 3% and the “Total Cell Count” value [3] was 219 and 249. The “Population Apoptotic (%)” value [4] was 52% and 51%, the “Population Fragmented Nuclei (%)” value [4] was 10% and 14% and the “Population Healthy Nuclei (%)” value [4] was 73% and 72%. For the same compound, the “Population Hoechst High Intensity Objects (%)” value [4] was 0%, the “Population Membrane Permeable-Phenotype (%)” value [4] was 5% and 8% and the “Population Mitochondria Different-Phenotype (%)” value [4] was 2% and 0%. For the same compound, the “Population Mitotic Cells (%)” value [4] was 47% and 48%, the “Population Normal (%)” value [4] was 100% and the “Population Pyknosed Nuclei (%)” value [4] was 16% and 13%. The “Population Tubulin-Different-Phenotype (%)” value [4] was 20% and 11%, the “Total Cell Count” value [4] was 218 and 222 and the “Population Apoptotic (%)” value [5] was 70% and 77%. The “Population Fragmented Nuclei (%)” value [5] was 13% and 14%, the “Population Healthy Nuclei (%)” value [5] was 77% and 76% and the “Population Hoechst High Intensity Objects (%)” value [5] was 0%. For the same compound, the “Population Membrane Permeable-Phenotype (%)” value [5] was 5% and 2%, the “Population Mitochondria Different-Phenotype (%)” value [5] was 0% and the “Population Mitotic Cells (%)” value [5] was 30% and 22%. The “Population Normal (%)” value [5] was 100%, the “Population Pyknosed Nuclei (%)” value [5] was 8% and the “Population Tubulin-Different-Phenotype (%)” value [5] was 7% and 1%. The “Total Cell Count” value [5] was 225 and 259, the “Population Apoptotic (%)” value [6] was 62% and 38% and the “Population Fragmented Nuclei (%)” value [6] was 8% and 16%. For the same compound, the “Population Healthy Nuclei (%)” value [6] was 79% and 77%, the “Population Hoechst High Intensity Objects (%)” value [6] was 0% and the “Population Membrane Permeable-Phenotype (%)” value [6] was 6% and 3%. For the same compound, the “Population Mitochondria Different-Phenotype (%)” value [6] was 1% and 0%, the “Population Mitotic Cells (%)” value [6] was 37% and 61% and the “Population Normal (%)” value [6] was 100%. The “Population Pyknosed Nuclei (%)” value [6] was 12% and 5%, the “Population Tubulin-Different-Phenotype (%)” value [6] was 12% and the “Total Cell Count” value [6] was 230 and 225.
